In ChEMBL document CHEMBL5634200, “Discovery of the First Potent DYRK2 Proteolysis Targeting Chimera Degraders” (ACS Med Chem Lett, 2024):
Calls of active or inactive are those of the source. The calls are words filed in the database; no cut-off is given here.

Tests used:
[1] = target: T1, Dual specificity tyrosine-phosphorylation-regulated kinase 2 (Homo sapiens, UniProt Q92630); assay: Inhibition of human recombinant DYRK2 using KKISGRLSPIMTEQ as substrate incubated for 60 mins in the presence of ATP by ADP-Glo kinase assay
T1 sequence (Q92630 whole entry): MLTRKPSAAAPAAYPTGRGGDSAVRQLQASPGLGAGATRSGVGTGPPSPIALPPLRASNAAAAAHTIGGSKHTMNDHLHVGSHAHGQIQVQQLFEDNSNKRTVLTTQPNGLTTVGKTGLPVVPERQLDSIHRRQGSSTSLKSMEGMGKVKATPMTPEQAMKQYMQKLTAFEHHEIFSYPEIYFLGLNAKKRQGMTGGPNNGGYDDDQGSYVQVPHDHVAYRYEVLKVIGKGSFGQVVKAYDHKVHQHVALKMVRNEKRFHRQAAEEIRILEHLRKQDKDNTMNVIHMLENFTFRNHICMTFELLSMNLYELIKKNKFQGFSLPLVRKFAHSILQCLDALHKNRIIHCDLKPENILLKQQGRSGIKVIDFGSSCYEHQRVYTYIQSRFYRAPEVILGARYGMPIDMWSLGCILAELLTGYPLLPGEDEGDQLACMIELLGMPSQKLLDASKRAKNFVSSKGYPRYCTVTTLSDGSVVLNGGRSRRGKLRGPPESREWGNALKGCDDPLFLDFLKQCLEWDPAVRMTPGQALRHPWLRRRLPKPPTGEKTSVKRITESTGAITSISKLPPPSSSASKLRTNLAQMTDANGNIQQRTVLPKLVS

MDA-MB-231 = assay: Antiproliferative activity against human MDA-MB-231 cells assessed as inhibition of cell proliferation by CCK-8 assay; type: functional, cell-based
[2] = target: T1, Dual specificity tyrosine-phosphorylation-regulated kinase 2; assay: Binding affinity to DYRK2 (unknown origin) assessed as dissociation constant by SPR analysis
[3] = target: T2, Protein cereblon/Dual specificity tyrosine-phosphorylation-regulated kinase 2 (Homo sapiens, UniProt Q92630+Q96SW2); assay: PROTAC activity at CRBN/DYRK2 in human HeLa cells assessed as induction of DYRK2 degradation at 10 to 20 uM incubated for 24 hrs by Western blot analysis; type: cell-based; details: dose 10-20 µM
Outline: (§1)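 HeLa cells treated 24 h (one series at 10 and 20 μM, another at 5 and 10 μM); DYRK2 immunoblotted with GAPDH loading reference; band quantitation as mean ± SEM of three independent replicates, one-way ANOVA.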

[4] = target: T2, Protein cereblon/Dual specificity tyrosine-phosphorylation-regulated kinase 2; assay: PROTAC activity at CRBN/DYRK2 in human HeLa cells assessed as reduction in DYRK2 protein level at 5 to 10 uM incubated for 12 hrs by Western blot analysis; type: cell-based; details: dose 5-10 µM
[5] = target: T2, Protein cereblon/Dual specificity tyrosine-phosphorylation-regulated kinase 2; assay: PROTAC activity at CRBN/DYRK2 in human HeLa cells assessed as induction of DYRK2 degradation at 5 to 10 uM incubated for 24 hrs by Western blot analysis; type: cell-based; details: dose 5-10 µM; outline: as §1
[6] = target: T2, Protein cereblon/Dual specificity tyrosine-phosphorylation-regulated kinase 2; assay: PROTAC activity at CRBN/DYRK2 in human HeLa cells assessed as decrease in DYRK2 level by measuring reduction in fluorescence intensity at 5 to 10 uM incubated for 12 hrs by immunofluorescence based confocal laser scanning microscopy; type: cell-based; details: dose 5-10 µM
Outline: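 HeLa cells treated 5 and 10 μM for 12 h; DYRK2 immunostained, Cy3 fluorescence intensity read by confocal laser scanning microscopy and quantified.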

[7] = target: T2, Protein cereblon/Dual specificity tyrosine-phosphorylation-regulated kinase 2; assay: PROTAC activity at CRBN/DYRK2 in human HeLa cells assessed as decrease in DYRK2 level at 5 uM by Western blot analysis; type: cell-based; details: time 3-24 hrs, TDE = time-dependent effect
Outline: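 HeLa cells held at 5 μM over a time course (3 to 24 h); DYRK2 immunoblot normalised to GAPDH, quantified from three independent replicates, one-way ANOVA.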

[8] = target: T2, Protein cereblon/Dual specificity tyrosine-phosphorylation-regulated kinase 2; assay: PROTAC activity at CRBN/DYRK2 in human MDA-MB-231 cells assessed as increase in ubiquitination of DYRK2 at 10 uM incubated for 12 hrs by coimmunoprecipitation analysis; type: cell-based
Outline: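 MM231 cells pretreated with 10 μM MG132 for 2 h, then compound for 12 h; DYRK2 and ubiquitin examined by co-immunoprecipitation.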

[9] = target: T2, Protein cereblon/Dual specificity tyrosine-phosphorylation-regulated kinase 2; assay: PROTAC activity at CRBN/DYRK2 in human MDA-MB-231 cells assessed as induction of DYRK2 degradation incubated for 24 hrs by Western blot analysis; type: cell-based
Outline: (§2)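 MM231 cells given graded concentrations for 24 h; DYRK2 Western blot with GAPDH loading reference, three independent replicates (mean ± SEM); DC50 taken from concentration–degradation data.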

[10] = target: T2, Protein cereblon/Dual specificity tyrosine-phosphorylation-regulated kinase 2; assay: PROTAC activity at CRBN/DYRK2 in human MDA-MB-231 cells assessed as reduction in DYRK2 degradation level at 10 uM preincubated with MG132 for 2 hrs followed by compound addition and further incubated for 12 hrs by Western blot analysis; type: cell-based
Outline: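 MM231 cells pretreated 2 h with 10 μM MG132 (UPS inhibitor) before compound for 12 h; DYRK2 Western blot with GAPDH reference, three independent replicates, one-way ANOVA.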

[11] = target: T2, Protein cereblon/Dual specificity tyrosine-phosphorylation-regulated kinase 2; assay: PROTAC activity at CRBN/DYRK2 in human HeLa cells assessed as induction of DYRK2 degradation incubated for 24 hrs by Western blot analysis; type: cell-based
Outline: (§3)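 HeLa cells exposed to graded concentrations for 24 h; DYRK2 Western blot normalised to GAPDH, three independent replicates (mean ± SEM); DC50 derived from concentration series.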

[12] = target: T2, Protein cereblon/Dual specificity tyrosine-phosphorylation-regulated kinase 2; assay: PROTAC activity at CRBN/DYRK2 in human MDA-MB-231 cells assessed as reduction of DYRK2 protein level at 5 uM incubated for 12 hrs in presence of 3,5-bis(2-bromobenzylidene)piperidin-4-one by Western blot analysis; type: cell-based
[13] = target: T2, Protein cereblon/Dual specificity tyrosine-phosphorylation-regulated kinase 2; assay: PROTAC activity at CRBN/DYRK2 in human MDA-MB-231 cells assessed as decrease in DYRK2 level at 2.5 to 10 uM incubated for 12 hrs by flow cytometry analysis; type: cell-based; details: dose 5-10 µM, in the assay text read “5 to 10 uM” for “2.5 to 10 uM”
Outline: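 MM231 cells treated 12 h; DYRK2 immunostaining quantified by flow cytometry as FITC-A channel fluorescence intensity.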

[14] = target: T2, Protein cereblon/Dual specificity tyrosine-phosphorylation-regulated kinase 2; assay: PROTAC activity at CRBN/DYRK2 in human HeLa cells assessed as induction of DYRK2 degradation at 2.5 to 40 uM incubated for 24 hrs by Western blot analysis; type: cell-based; details: dose 2.5-40 µM; outline: as §3
[15] = target: T2, Protein cereblon/Dual specificity tyrosine-phosphorylation-regulated kinase 2; assay: PROTAC activity at CRBN/DYRK2 in human MDA-MB-231 cells assessed as decrease in p53 phosphorylation at Ser46 residue at 5 to 20 uM incubated for 12 hrs by Western blot analysis; type: cell-based; details: dose 5-20 µM
Outline: (§4)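 MM231 cells exposed 12 h across 1.25 to 20 μM; phospho-p53 (Ser46) and phospho-c-Myc (Ser62) immunoblotted, GAPDH loading reference; mean ± SEM of three independent replicates, one-way ANOVA.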

[16] = target: T2, Protein cereblon/Dual specificity tyrosine-phosphorylation-regulated kinase 2; assay: PROTAC activity at CRBN/DYRK2 in human MDA-MB-231 cells assessed as induction of DYRK2 degradation at 2.5 to 40 uM incubated for 24 hrs by Western blot analysis; type: cell-based; details: dose 2.5-40 µM; outline: as §2
[17] = target: T2, Protein cereblon/Dual specificity tyrosine-phosphorylation-regulated kinase 2; assay: PROTAC activity at CRBN/DYRK2 in human MDA-MB-231 cells assessed as decrease in c-Myc phosphorylation at Ser62 residue at 5 to 20 uM incubated for 12 hrs by Western blot analysis; type: cell-based; details: dose 5-20 µM; outline: as §4

`O=C1/C(=C/c2ccccc2Br)CNC/C1=C\c1ccccc1Br` showed an IC50 [1] of 0.024 µM, an IC50 (MDA-MB-231) of 4.2 µM and a Kd [2] of 7.9 µM.

In the case of `COc1cc(/C=C/C(=O)CC(=O)/C=C/c2ccc(OC(=O)CCOCCOCCOCCNC(=O)COc3cccc4c3C(=O)N(C3CCC(=O)NC3=O)C4=O)c(OC)c2)ccc1O` (centres undefined), the Activity [3] is reported as “Active”.

For `CN1C(=O)CCC(N2C(=O)c3cccc(NCCOCCOCCOCCNC(=O)CN4C/C(=C\c5ccccc5Br)C(=O)/C(=C/c5ccccc5Br)C4)c3C2=O)C1=O` (centres undefined), the Activity [4] was “inactive”.

For `COc1cc(/C=C/C(=O)CC(=O)/C=C/c2ccc(OC(=O)CCOCCOCCNC(=O)COc3cccc4c3C(=O)N(C3CCC(=O)NC3=O)C4=O)c(OC)c2)ccc1O` (centres undefined), the Activity [3] was “Active”.

`COc1cc(/C=C/C(=O)CC(=O)/C=C/c2ccc(O)c(OC)c2)ccc1O` [CURCUMIN] was tested, and the IC50 [1] was 0.01 µM, the IC50 (MDA-MB-231) was > 20 µM and the Kd [2] was 14.5 µM.

In the case of `O=C(CN1C/C(=C\c2ccccc2Cl)C(=O)/C(=C/c2ccccc2Cl)C1)NCCOCCOCCNc1cccc2c1C(=O)N(C1CCC(=O)NC1=O)C2=O` (centres undefined), the Activity [5] is reported as “Active”.

`O=C(CN1C/C(=C\c2ccccc2F)C(=O)/C(=C/c2ccccc2F)C1)NCCOCCOCCNc1cccc2c1C(=O)N(C1CCC(=O)NC1=O)C2=O` (centres undefined) was tested, and the Activity [5] was “Active”.

In the case of `O=C(CN1C/C(=C\c2ccccc2Cl)C(=O)/C(=C/c2ccccc2Cl)C1)NCCOCCOCCOCCNc1cccc2c1C(=O)N(C1CCC(=O)NC1=O)C2=O` (centres undefined), the Activity [5] is reported as “Active”.

In the case of `O=C(CN1C/C(=C\c2ccccc2Br)C(=O)/C(=C/c2ccccc2Br)C1)NCCOCCOCCOCCNc1cccc2c1C(=O)N(C1CCC(=O)NC1=O)C2=O` (centres undefined), the Activity [6] is reported as “Active”, the Activity [7] is reported as “Tde” and the Activity [8] is reported as “Active”. The DC50 [9] was 1.61 µM, the Activity [10] was “inactive” and the DC50 [11] was 3.26 µM. For the same molecule, the Activity [12] was “inactive”, the Activity [13] was “Active” and the Activity [14] was “Active”. The IC50 (MDA-MB-231) was 9.1 µM, the Activity [5] was “Active” and the Activity [15] was “Active”. For the same molecule, the Activity [16] was “Active”, the Activity [17] was “Active” and the Kd [2] was 29.7 µM.

With `O=C(CN1C/C(=C\c2ccccc2F)C(=O)/C(=C/c2ccccc2F)C1)NCCOCCOCCOCCNc1cccc2c1C(=O)N(C1CCC(=O)NC1=O)C2=O` (centres undefined) the Activity [5] was “Active”.

`O=C(CN1C/C(=C\c2ccccc2Br)C(=O)/C(=C/c2ccccc2Br)C1)NCCOCCOCCNc1cccc2c1C(=O)N(C1CCC(=O)NC1=O)C2=O` (centres undefined) was tested, and the Activity [5] was “Active”.
